Assay results taken from PMC6140336 (Cell, 2018).

Experiments:
[1] = test system: TCR55-transduced 58−/− T cells; assay: IL-2 ELISA, TCR55-transduced cell line; assay type: cell-based, murine; details: peptide-pulsed KG-1 APCs or OKT3, 24 hrs, result in words
Procedure, shortened: (§1)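 58−/− cells carrying the TCR were rested overnight in complete RPMI. KG-1 APCs were pulsed with peptide for 2 h or overnight at 37 °C, washed, and mixed 1:1 with the T cells for 24 hrs at 37 °C. Secreted mouse IL-2 was measured by sandwich ELISA (avidin-HRP, TMB, H3PO4 stop) read at 450 and 570 nm. Biological and technical triplicates.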

[2] = test system: TCR589-transduced 58−/− T cells; assay: IL-2 ELISA, TCR589-transduced cell line; assay type: cell-based, murine; details: peptide-pulsed KG-1 APCs or OKT3, 24 hrs, result in words
Procedure, shortened: as §1

[3] = test system: SKW3 T cells expressing TCR55; assay: pERK1/2 phospho-flow cytometry, TCR55 cells; assay type: cell-based, human; details: peptide-pulsed KG-1 cells or OKT3, 15 minutes, result in words
[4] = test system: SKW3 T cells expressing TCR589; assay: pERK1/2 phospho-flow cytometry, TCR589 cells; assay type: cell-based, human; details: peptide-pulsed KG-1 cells or OKT3, 15 minutes, result in words
Procedure, shortened: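 SKW3 cells were rested overnight. Peptide-pulsed KG-1 cells (2 h) were washed and mixed 1:1 with them (125,000 each), then co-cultured 15 min at 37 °C. Cells were fixed in 4% PFA then Cytofix (30 min, 37 °C), permeabilised in ice-cold methanol or Perm Buffer III, and stained 1 h at RT with anti-pERK1/2 (1:50) and anti-CD3. Mean pERK MFI of CD3+ cells by flow. Biological and technical triplicates.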

Substance: OKT3: anti-CD3 antibody (clone OKT3), non-specific TCR stimulus
- IL-2 secretion [1]: responded similarly
- IL-2 secretion [2]: responded similarly
- ERK1/2 phosphorylation (pERK) [3]: robust ERK1/2 phosphorylation
- ERK1/2 phosphorylation (pERK) [4]: robust ERK1/2 phosphorylation
